These results are taken from ChEMBL document CHEMBL1140872, “Discovery of a potent and selective inhibitor for human carbonyl reductase 1 from propionate scanning applied to the macrolide zearalenone” (Bioorg Med Chem, 2009).

Structures are written as SMILES.

Assay [1] deals with T1, Carbonyl reductase [NADPH] 3 (Homo sapiens) (UniProt O75828).
T1 sequence (whole entry): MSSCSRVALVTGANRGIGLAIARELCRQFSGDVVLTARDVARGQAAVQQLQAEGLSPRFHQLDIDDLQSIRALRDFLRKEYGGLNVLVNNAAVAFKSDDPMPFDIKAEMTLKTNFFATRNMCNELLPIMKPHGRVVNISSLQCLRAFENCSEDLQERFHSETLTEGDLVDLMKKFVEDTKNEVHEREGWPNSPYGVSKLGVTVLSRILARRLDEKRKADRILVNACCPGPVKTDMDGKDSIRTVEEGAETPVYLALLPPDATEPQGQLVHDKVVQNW
Kind of assay: Binding affinity to human recombinant carbonyl reductase 3 expressed in Escherichia coli assessed as thermal shift by differential scanning fluorimetry in presence of NADP+. An outline of the steps: (§1)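 Thermal-shift (DSF) binding assay with purified recombinant catalytic domains or proteins carrying an N- or C-terminal His6 tag or GST fusion. Purity was >95% by SDS/PAGE and identity was confirmed by MS. Protein was at 2 µM final in 10 mM HEPES pH 7.5 and 150 mM NaCl. Tm shift is reported, with 2 °C as the threshold for binding.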

The target of assay [2] is T2, Carbonyl reductase [NADPH] 1 (Homo sapiens) (UniProt P16152).
T2 sequence (whole entry): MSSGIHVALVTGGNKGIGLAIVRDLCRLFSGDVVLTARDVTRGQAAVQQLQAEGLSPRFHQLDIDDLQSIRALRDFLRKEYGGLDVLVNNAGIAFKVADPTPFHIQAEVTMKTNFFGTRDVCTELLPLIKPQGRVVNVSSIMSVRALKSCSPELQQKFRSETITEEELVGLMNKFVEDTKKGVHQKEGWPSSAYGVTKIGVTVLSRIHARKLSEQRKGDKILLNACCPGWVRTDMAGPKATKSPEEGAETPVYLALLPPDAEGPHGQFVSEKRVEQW
Description: Binding affinity to human recombinant carbonyl reductase 1 expressed in Escherichia coli assessed as thermal shift by differential scanning fluorimetry in absence of cofactor. An outline of the steps: as §1

Assay [3] deals with T2, Carbonyl reductase [NADPH] 1 (Homo sapiens). Description: Binding affinity to human recombinant carbonyl reductase 1 expressed in Escherichia coli assessed as thermal shift by differential scanning fluorimetry in presence of NADPH. In short, it runs like this:
as §1
On the technique in general: DSF heats the sample and reads unfolding from a dye or from intrinsic fluorescence.

For assay [4], the target named is T1, Carbonyl reductase [NADPH] 3 (Homo sapiens). Description: Binding affinity to human recombinant carbonyl reductase 3 expressed in Escherichia coli assessed as thermal shift by differential scanning fluorimetry in presence of NADPH. In short, it runs like this: as §1
The target of assay [5] is T2, Carbonyl reductase [NADPH] 1 (Homo sapiens). Kind of assay: Binding affinity to human recombinant carbonyl reductase 1 expressed in Escherichia coli assessed as thermal shift by differential scanning fluorimetry in presence of NADP+. An outline of the steps:
as §1

The target of assay [6] is T1, Carbonyl reductase [NADPH] 3 (Homo sapiens). Description: Binding affinity to human recombinant carbonyl reductase 3 expressed in Escherichia coli assessed as thermal shift by differential scanning fluorimetry in absence of cofactor. In short, it runs like this: as §1
Assay [7] deals with T3, Carbonyl reductase [NADPH] 1 (Homo sapiens, UniProt P16152).
T3 sequence (P16152 whole entry): T2 sequence (whole entry)
Kind of assay: Binding affinity to human recombinant carbonyl reductase 1 expressed in Escherichia coli assessed as NADPH oxidation using isatin as substrate. An outline of the steps: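 Purified recombinant CBR1 (200 nM) and NADPH were added to compound in 50 mM sodium phosphate, pH 6.8, 1 mM MgCl2. NADPH oxidation was followed as the fluorescence decrease at 460 nm (excitation 355 nm). Rates came from linear regression after normalising to the fluorescence rise at injection. Compounds were titrated at two isatin levels, with no-protein background subtracted. Sigmoidal fit gave IC50, then Ki from the isatin concentration.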

For assay [8], the target named is T2, Carbonyl reductase [NADPH] 1 (Homo sapiens). Kind of assay: Binding affinity to human recombinant carbonyl reductase 1 expressed in Escherichia coli assessed as NADPH oxidation at 200 uM relative to isatin. In short, it runs like this: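 Substrate test used 200 nM purified CBR1 and 200 µM NADPH, injected onto compound at 200 µM in 50 mM sodium phosphate pH 6.8 with 1 mM MgCl2. NADPH oxidation was read as the fluorescence decrease at 460 nm (excitation 355 nm). Rate came from linear regression after normalizing to the fluorescence rise on injection. Run in triplicate and expressed as % of the isatin rate.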

On to `O=c1c(O)c(-c2ccc(O)c(O)c2)oc2cc(O)cc(O)c12`, for which the Tm in assay [1], in assay [2], in assay [3], in assay [4], in assay [5] and in assay [6] was less than 2 °C in each case.
Regarding `Oc1cc(Cl)ccc1Oc1ccc(Cl)cc1Cl` [TRICLOSAN], the Tm (as a rule, the temperature at which the thermal transition is half complete) was less than 2 °C in assay [1]; less than 2 °C in assay [2]; less than 2 °C in assay [3]; less than 2 °C in assay [4]; 3.4 °C in assay [5]; less than 2 °C in assay [6]. Besides, in assay [7], the IC50 – broadly, the point on the concentration scale where inhibition reaches its midpoint – is 0.4 µM. Also, the Ki (commonly a measure of affinity in units of concentration, obtained from inhibition or displacement) in assay [7] is 0.06 µM.
Regarding `O=c1cc(-c2ccccc2)oc2cc(O)cc(O)c12` [CHRYSIN], the Activity in assay [8] turned out to be 16.3%. The Tm in assay [1] was less than 2 °C; in assay [2] it was less than 2 °C; in assay [3] it was less than 2 °C; in assay [4] it was less than 2 °C; in assay [5] it was 4.6 °C; in assay [6] it was less than 2 °C. Moreover, the IC50 in assay [7] was found to be 0.67 µM. Further, the Ki in assay [7] came to 0.11 µM.
With `O=C1C[C@@H](c2ccc(O)cc2)Oc2cc(O)cc(O)c21` [NARINGENIN], the Activity in assay [8] stood at 4.7%. Besides, the Tm is less than 2 °C in assay [1]; less than 2 °C in assay [2]; less than 2 °C in assay [3]; less than 2 °C in assay [4]; 2.3 °C in assay [5]; less than 2 °C in assay [6]. Besides, the IC50 in assay [7] came to 21.5 µM. Also, the Ki in assay [7] was 3.43 µM.
Turning to `COc1cc(O)c2c(c1)oc(=O)c1c3cc(O)c(O)cc3oc21` [WEDELOLACTONE], the Activity in assay [8] was determined as 5.8%. Also, the melting temperature (Tm) in assay [1] is less than 2 °C; in assay [2], 2 °C; in assay [3] it was less than 2 °C; in assay [4], less than 2 °C; in assay [5], 5.1 °C; in assay [6], less than 2 °C. Also, the IC50 in assay [7] was 3.78 µM. In addition, the inhibitory constant (Ki) in assay [7] was 0.6 µM.
With `COc1ccc(-c2coc3cc(O)cc(O)c3c2=O)cc1` [BIOCHANIN], the Activity in assay [8] turned out to be 9.3%. Besides, the Tm in assay [1] is less than 2 °C; in assay [2], less than 2 °C; in assay [3], less than 2 °C; in assay [4], less than 2 °C; in assay [5], 2.7 °C; in assay [6], less than 2 °C. Further, the IC50 in assay [7] is 12.7 µM. Further, in assay [7], the Ki amounted to 2.03 µM.
Consider `O=c1c(-c2ccc(O)cc2)coc2cc(O)cc(O)c12`, for which the Tm in assay [1], in assay [2], in assay [3], in assay [4], in assay [5] and in assay [6] was less than 2 °C in each case.
